ChEMBL document CHEMBL1129784, “Decomposition pathways and in vitro HIV inhibitory effects of isoddA pronucleotides: toward a rational approach for intracellular delivery of nucleoside 5'-monophosphates” (J Med Chem, 1996)
pEC50: −log10 of the molar value. Several values for one entry are separate records, joined by “and”; a condition that tells them apart may be missing. Equal entries are not always repeated.

Key:
[1] = Half life in CEM cell extracts (25 uM, 37 degree C); type: ADME, CCRF-CEM; details: human
Outline: (§1)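 Incubated at 25 µM initial concentration and 37 °C in full CEM cell extract, in RPMI 1640 with 10% heat-inactivated fetal calf serum, or in freshly withdrawn human serum. Aliquots analysed by on-line cleaning HPLC (precolumn deproteinization) with UV at 260 nm. Relative concentrations came from peak areas. Half-lives were derived from kinetic model fits: pseudo-first-order or substrate inhibition.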

[2] = Half life in culture medium (25 uM, 37 degree C); type: ADME; outline: as §1
[3] = Selectivity index which is the ratio between CC50 and EC50; type: functional
C8166 [4] = assay: Ability to reduce 50% viability of C8166 cells acutely infected with HIV-2 strain IIIB; type: functional; details: Homo sapiens, in the assay text read “HIV-2 strain CBL-20” for “HIV-2 strain IIIB”
Outline: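 Cytotoxicity in mock-infected cells run in parallel with the antiviral assay: 1 × 10^4 MT-4 or C8166 cells per well with or without various compound concentrations, 4-day incubation at 37 °C, viable cells counted by MTT. CC50 is the dose reducing viability by 50% at day 4. Mean of three independent determinations; variation among duplicates <22%.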

MT4 [5] = assay: Effective dose to achieve 50% protection of MT-4 cells from acutely infected HIV-1 strain IIIB; type: functional, cell-based; details: Homo sapiens
Outline: (§2)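 Inhibition of virus-induced cytopathogenicity in acutely infected cells. HIV-1 IIIB in MT-4 cells at 100 CCID50; HIV-2 CBL-20 in C8166 cells at 1000 CCID50. 1 × 10^4 cells per well with various compound concentrations, 4 days at 37 °C, viability by MTT. EC50 is the dose giving 50% protection. Mean of three independent determinations.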

C8166 [6] = assay: Effective dose to achieve 50% protection of C8166 cells acutely infected with HIV-2 strain IIIB; type: functional, cell-based; details: Homo sapiens, in the assay text read “HIV-2 strain CBL-20” for “HIV-2 strain IIIB”; outline: as §2
MT4 [7] = assay: Ability to reduce 50% viability of mock-infected MT-4 cells; details: Homo sapiens

half-life at 25 µM [1] [min] | half-life at 25 µM [2] [days] | pEC50 (C8166 [6]) | SMILES | SI [3] | CC50 (C8166 [4]) [µM] | pEC50 (MT4 [5]) | CC50 (MT4 [7]) [µM]
60 | 4.29 |  | Cc1cn(C2CC(N=[N+]=[N-])C(COP(=O)(OCCSC(=O)C(C)(C)C)OCCSC(=O)C(C)(C)C)O2)c(=O)[nH]c1=O (stereo not given) | 600 and 245 |  |  | 
< 6 | 0.375 |  | CC(=O)SCCOP(=O)(OCCSC(C)=O)OCC1OC(n2cc(C)c(=O)[nH]c2=O)CC1N=[N+]=[N-] (stereo not given) |  |  |  | 
 |  | 8.22 | Cc1cn([C@H]2C[C@H](N=[N+]=[N-])[C@@H](CO)O2)c(=O)[nH]c1=O [ZIDOVUDINE] | 30000 and > 83000 | > 500 | 8.30 | 150
